Values joined by “and” are separate entries in the source; they are usually repeats but may differ in a detail not shown here. Identical values can stand only once. Active and inactive are the calls of the source.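 The calls were made as follows: active = compounds halving RecBCD DNA-cutting activity at 52000 nM or lower IC50; inactive = the rest.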
The compounds below were run against RecBCD enzyme subunit RecC (Escherichia coli (strain K12)) + RecBCD enzyme subunit RecB (Escherichia coli (strain K12)) (UniProt P07648+P08394) (assay: RecBCD dsDNA exonuclease inhibition potency – biochemical, radioactivity readout, powder samples, counter-screen for AddAB inhibitor project, dose response (AID 623920)). Conditions: purified RecBCD, [3H] dsDNA nuclease, TCA-soluble radioactivity.
Outline: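 System – purified E. coli RecBCD · Input – RecBCD enzyme at 0.15 units (4.5 nM) per reaction · Reagent – [3H] T7 dsDNA, 6 µM nucleotides · Timing – compound with enzyme on ice first, nuclease reaction 20 min at 37 °C · Signal – TCA-soluble radioactivity by scintillation · Replication – triplicate measurement per compound dose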

RecBCD enzyme subunit RecC (Escherichia coli (strain K12)) + RecBCD enzyme subunit RecB (Escherichia coli (strain K12)), sequence (P07648 whole entry, looked up): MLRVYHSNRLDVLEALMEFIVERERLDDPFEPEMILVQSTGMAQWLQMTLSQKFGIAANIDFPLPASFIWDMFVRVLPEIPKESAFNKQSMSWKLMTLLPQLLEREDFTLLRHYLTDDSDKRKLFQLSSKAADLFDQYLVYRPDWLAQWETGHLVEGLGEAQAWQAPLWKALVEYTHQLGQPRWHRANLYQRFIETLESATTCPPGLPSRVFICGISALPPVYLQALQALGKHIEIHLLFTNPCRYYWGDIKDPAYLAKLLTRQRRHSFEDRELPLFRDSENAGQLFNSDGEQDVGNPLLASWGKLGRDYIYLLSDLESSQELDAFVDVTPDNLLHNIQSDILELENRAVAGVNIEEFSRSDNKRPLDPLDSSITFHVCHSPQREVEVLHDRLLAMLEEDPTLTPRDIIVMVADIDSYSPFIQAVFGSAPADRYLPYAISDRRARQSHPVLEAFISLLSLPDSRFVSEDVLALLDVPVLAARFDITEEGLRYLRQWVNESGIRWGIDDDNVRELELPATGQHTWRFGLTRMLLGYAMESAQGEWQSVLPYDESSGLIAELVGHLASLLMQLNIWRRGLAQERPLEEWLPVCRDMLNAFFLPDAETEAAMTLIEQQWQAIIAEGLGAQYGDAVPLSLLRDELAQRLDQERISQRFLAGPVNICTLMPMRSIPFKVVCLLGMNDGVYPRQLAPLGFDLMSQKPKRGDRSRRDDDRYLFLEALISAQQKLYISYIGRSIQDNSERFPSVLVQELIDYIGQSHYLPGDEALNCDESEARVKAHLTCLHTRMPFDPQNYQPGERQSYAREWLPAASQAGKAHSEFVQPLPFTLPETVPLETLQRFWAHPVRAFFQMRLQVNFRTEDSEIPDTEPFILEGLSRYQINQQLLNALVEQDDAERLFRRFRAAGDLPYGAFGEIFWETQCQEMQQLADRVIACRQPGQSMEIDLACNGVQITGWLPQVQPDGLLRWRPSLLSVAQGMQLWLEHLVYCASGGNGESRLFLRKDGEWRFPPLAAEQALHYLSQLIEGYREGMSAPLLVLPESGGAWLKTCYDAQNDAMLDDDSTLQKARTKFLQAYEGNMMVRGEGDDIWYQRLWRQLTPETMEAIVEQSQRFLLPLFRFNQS
RecBCD enzyme subunit RecC (Escherichia coli (strain K12)) + RecBCD enzyme subunit RecB (Escherichia coli (strain K12)), sequence (P08394 whole entry, looked up): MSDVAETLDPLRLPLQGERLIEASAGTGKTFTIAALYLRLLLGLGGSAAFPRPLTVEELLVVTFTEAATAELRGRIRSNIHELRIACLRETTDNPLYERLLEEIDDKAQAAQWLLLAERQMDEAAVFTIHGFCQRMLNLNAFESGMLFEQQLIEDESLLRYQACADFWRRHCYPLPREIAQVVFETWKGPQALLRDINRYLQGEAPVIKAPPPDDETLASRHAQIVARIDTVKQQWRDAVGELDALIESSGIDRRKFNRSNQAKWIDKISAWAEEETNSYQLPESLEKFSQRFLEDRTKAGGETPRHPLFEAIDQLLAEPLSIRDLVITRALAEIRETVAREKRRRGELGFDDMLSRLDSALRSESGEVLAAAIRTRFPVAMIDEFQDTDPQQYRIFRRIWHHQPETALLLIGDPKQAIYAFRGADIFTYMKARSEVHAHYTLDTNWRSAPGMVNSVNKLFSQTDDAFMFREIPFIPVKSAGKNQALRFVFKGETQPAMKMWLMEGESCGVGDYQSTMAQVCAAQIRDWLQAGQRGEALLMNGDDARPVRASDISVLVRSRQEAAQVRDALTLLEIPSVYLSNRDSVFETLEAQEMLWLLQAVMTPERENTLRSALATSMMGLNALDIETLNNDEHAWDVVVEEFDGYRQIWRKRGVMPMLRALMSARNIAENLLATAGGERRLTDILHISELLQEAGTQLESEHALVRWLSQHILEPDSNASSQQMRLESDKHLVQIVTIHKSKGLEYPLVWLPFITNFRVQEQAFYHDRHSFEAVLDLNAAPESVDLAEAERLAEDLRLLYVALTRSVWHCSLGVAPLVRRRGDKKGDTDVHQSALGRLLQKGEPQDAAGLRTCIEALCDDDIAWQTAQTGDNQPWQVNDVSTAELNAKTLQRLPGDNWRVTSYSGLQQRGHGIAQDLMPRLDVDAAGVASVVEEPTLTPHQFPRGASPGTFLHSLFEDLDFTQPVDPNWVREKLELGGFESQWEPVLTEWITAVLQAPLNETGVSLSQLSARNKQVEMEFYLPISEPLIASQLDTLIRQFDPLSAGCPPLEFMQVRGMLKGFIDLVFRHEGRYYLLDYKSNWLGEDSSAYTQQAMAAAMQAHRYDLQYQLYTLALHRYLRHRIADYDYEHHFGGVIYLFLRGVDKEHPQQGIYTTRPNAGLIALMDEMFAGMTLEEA

Structure (SMILES)	IC50
Cc1cccnc1NC(=O)c1ccc([N+](=O)[O-])o1	> 100 µM (inactive)
O=C(Nc1ccc(N2CCOCC2)cc1)c1ccc([N+](=O)[O-])o1	> 100 µM (inactive)
CC(=O)Nc1ccc2nc(NC(=O)c3ccc([N+](=O)[O-])o3)sc2c1	> 100 µM (inactive)
NC(=O)c1ccsc1NC(=O)COC(=O)c1ccc([N+](=O)[O-])o1	> 100 µM (inactive)
N#Cc1c(NC(=O)c2ccc(-c3ccccc3[N+](=O)[O-])o2)sc2c1CCCC2	> 100 µM (inactive)
O=C(NCc1cccnc1)c1ccc([N+](=O)[O-])o1	> 100 µM (inactive)
CC1(C)Cc2c(sc(NC(=O)c3ccco3)c2C#N)CO1	> 100 µM (inactive)
O=C(Nc1cccc(NC(=O)c2ccccc2Cl)c1)c1ccc([N+](=O)[O-])o1	> 100 µM (inactive)
N#Cc1c(NC(=O)c2ccccc2)sc2c1CCC2	> 100 µM (inactive)
N#Cc1c(NC(=O)c2cnccn2)sc2c1CCCC2	33 µM and 42 µM
Cc1ccc(C(=O)Nc2sc3c(c2C#N)CCCCC3)o1	> 100 µM (inactive)
CCn1cc(C(=O)O)c(=O)c2cc(F)c(N3CCN(C(=S)Nc4ccccc4C(F)(F)F)CC3)cc21	40 µM
CCn1cc(C(=O)O)c(=O)c2cnc(N3CCN(C(=S)NCc4ccccc4)CC3)nc21	20 µM
CNC(=O)c1c(NC(=O)c2nc(SCc3ccccc3)ncc2Cl)sc2c1CCCC2	inactive
CCn1cc(C(=O)O)c(=O)c2cnc(N3CCN(C(=S)Nc4ccccc4C(F)(F)F)CC3)nc21	13 µM and 40 µM
Cc1sc(NC(=O)c2ccc(Br)o2)c(C#N)c1C	47 µM

Structure (SMILES)	IC50
O=C(Nc1ncccn1)c1ccc([N+](=O)[O-])o1	> 100 µM (inactive)
N#Cc1c(NC(=O)c2ccc([N+](=O)[O-])o2)sc2c1CCC2	51 µM
Cc1ccc2nc(/C(C#N)=C\c3ccc([N+](=O)[O-])o3)[nH]c2c1	> 100 µM (inactive)
CCn1cc(C(=O)O)c(=O)c2cnc(N3CCN(C(=S)NC4CC5CCC4C5)CC3)nc21 (stereo unspecified)	inactive
N#Cc1c(NC(=O)c2ccccc2C(=O)O)sc2c1CCCC2	> 100 µM (inactive)
CCn1cc(C(=O)O)c(=O)c2cnc(N3CCN(C(=S)NC(=O)c4cccc(C)c4)CC3)nc21	9 µM
CCn1cc(C(=O)O)c(=O)c2cnc(N3CCN(C(=S)NC(C)c4ccccc4)CC3)nc21 (stereo unspecified)	18 µM
COC(=O)c1c(-c2ccccc2)csc1NC(=O)c1cnccn1	22 µM
CCn1cc(C(=O)O)c(=O)c2cnc(N3CCN(C(=S)Nc4ccc(Cl)cc4)CC3)nc21	11 µM
O=C(OCC(=O)c1cccs1)c1ccc([N+](=O)[O-])o1	> 100 µM (inactive)
N#Cc1c(NC(=O)c2ccco2)sc2c1CCC2	inactive
CCn1cc(C(=O)O)c(=O)c2cc(F)c(N3CCN(C(=S)Nc4cccc(C(F)(F)F)c4)CC3)cc21	3 µM
C=CCn1c(Sc2ncc([N+](=O)[O-])s2)n[nH]c1=O	> 166 µM (inactive)
CCn1cc(C(=O)O)c(=O)c2cnc(N3CCN(C(=S)Nc4cccc(C(F)(F)F)c4)CC3)nc21	4 µM
N#Cc1c(NC(=O)c2cccc(F)c2)sc2c1CCCC2	> 100 µM (inactive)

Source: PubChem BioAssay AID623920 (The Scripps Research Institute Molecular Screening Center, 2012)
